Measurements published in ChEMBL document CHEMBL1125307, “Novel 1,2,4-oxadiazoles and 1,2,4-thiadiazoles as dual 5-lipoxygenase and cyclooxygenase inhibitors” (J Med Chem, 1992).
Active and inactive are the calls of the source. No cut-off for these calls is given here.

Assays:
Rattus norvegicus [1] = organism: Rattus norvegicus; assay: Ratio of IC50 against 5-LO and COX
Outline: (§1)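 In ionophore-stimulated RBL-1 cells (2×10^6/mL, PBS with 1.0 mM Ca, 10 min compound preincubation at room temperature, 5 μM A23187 for 7 min at 37 °C), supernatant LTB₄ (5-LO) and PGF₂α (CO) were each quantified by RIA over 0.10–10.0 μM. IC50s came from linear regression, and the ratio is the 5-LO IC50 over the CO IC50.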

[2] = target: T1, Polyunsaturated fatty acid 5-lipoxygenase (Rattus norvegicus, UniProt P12527); assay: Inhibitory activity against 5-Lipoxygenase
T1 sequence (P12527 whole entry): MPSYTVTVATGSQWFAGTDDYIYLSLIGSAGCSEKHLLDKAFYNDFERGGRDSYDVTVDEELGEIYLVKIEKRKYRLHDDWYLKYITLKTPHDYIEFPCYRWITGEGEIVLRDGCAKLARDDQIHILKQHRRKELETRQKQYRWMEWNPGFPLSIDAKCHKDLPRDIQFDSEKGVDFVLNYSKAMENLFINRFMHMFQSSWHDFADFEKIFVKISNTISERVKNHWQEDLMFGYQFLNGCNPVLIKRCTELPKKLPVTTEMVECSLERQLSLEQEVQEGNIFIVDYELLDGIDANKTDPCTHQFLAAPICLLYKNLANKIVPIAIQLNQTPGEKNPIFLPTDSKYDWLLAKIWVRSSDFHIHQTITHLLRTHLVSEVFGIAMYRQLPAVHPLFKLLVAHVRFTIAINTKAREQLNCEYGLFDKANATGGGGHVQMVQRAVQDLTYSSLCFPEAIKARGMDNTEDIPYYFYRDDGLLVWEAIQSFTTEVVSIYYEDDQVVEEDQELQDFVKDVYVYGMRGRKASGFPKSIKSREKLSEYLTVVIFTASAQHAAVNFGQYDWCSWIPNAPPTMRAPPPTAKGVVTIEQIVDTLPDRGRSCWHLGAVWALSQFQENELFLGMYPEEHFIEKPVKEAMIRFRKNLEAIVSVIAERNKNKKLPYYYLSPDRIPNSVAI
Outline: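 Rat basophilic leukemia RBL-1 cells were grown in suspension in MEM with 12% FBS, washed, and resuspended at 2×10^6 cells/mL in PBS pH 7.4 with 1.0 mM calcium. Compound in DMSO was preincubated 10 min at room temperature, then 5 μM A23187 was added for 7 min at 37 °C. LTB₄ in the supernatant was measured by RIA at 0.10–10.0 μM. IC50 was determined by linear regression.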

Cyclooxygenase = target: T2, Cyclooxygenase (Rattus norvegicus, UniProt P35355+Q63921); assay: Evaluated in vitro for its inhibitory activity against Prostaglandin G/H synthase; assay type: protein assay
T2 sequence (P35355 whole entry): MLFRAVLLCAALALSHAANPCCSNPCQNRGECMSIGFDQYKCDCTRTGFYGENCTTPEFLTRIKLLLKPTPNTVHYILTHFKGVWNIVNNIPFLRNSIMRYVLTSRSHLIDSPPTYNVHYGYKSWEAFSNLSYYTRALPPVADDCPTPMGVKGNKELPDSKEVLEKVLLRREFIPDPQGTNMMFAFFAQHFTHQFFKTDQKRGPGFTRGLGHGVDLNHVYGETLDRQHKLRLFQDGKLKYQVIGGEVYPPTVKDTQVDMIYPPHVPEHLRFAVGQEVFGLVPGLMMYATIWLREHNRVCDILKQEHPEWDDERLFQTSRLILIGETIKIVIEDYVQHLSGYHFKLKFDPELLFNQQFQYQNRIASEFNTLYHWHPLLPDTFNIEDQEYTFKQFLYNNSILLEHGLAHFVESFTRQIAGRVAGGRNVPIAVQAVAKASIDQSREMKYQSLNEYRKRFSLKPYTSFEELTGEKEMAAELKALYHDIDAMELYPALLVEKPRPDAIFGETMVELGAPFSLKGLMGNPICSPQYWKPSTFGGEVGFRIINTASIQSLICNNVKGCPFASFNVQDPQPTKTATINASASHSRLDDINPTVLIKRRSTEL
T2 sequence (Q63921 whole entry): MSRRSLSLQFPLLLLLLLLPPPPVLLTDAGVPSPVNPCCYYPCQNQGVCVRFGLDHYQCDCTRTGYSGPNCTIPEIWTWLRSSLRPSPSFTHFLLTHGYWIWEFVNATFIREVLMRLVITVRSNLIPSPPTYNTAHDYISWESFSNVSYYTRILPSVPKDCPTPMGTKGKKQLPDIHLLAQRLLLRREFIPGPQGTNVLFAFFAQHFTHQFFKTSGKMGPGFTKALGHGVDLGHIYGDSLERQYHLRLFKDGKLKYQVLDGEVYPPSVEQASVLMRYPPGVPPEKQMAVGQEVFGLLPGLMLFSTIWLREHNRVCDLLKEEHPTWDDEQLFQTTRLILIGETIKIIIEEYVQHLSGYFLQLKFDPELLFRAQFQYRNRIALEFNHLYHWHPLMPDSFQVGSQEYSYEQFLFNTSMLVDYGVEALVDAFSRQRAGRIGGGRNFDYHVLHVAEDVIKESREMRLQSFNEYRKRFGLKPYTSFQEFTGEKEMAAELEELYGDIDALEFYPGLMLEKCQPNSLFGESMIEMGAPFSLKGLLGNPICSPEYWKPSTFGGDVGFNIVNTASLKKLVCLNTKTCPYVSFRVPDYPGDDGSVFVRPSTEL

Rattus norvegicus [3] = assay: Compound was evaluated for the antiinflammatory activity by taking the percentage inhibition of edema in the carrageenan foot-pad edema test at the dose of 30 mg/kg; N=Inactive, <25% inhibition; assay type: functional, organism-based; set-up: dose 30 mg/kg
Outline: (§2)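 Male Wistar rats dosed orally (0.5% HPMC/0.2% Tween 80 or Labrafils, 10 mL/kg) 1 h before subplantar injection of 0.10 mL 1% carrageenan into right hind paw under light anesthesia. Paw volume by mercury plethysmography at challenge and 5 h later; percent inhibition ± SEM versus vehicle group. Doses 10.0 and 30.0 mg/kg po, 7-14 rats per dose.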

Rattus norvegicus [4] = assay: Compound was evaluated for the antiinflammatory activity by taking the percentage inhibition of edema in the carrageenan foot-pad edema test at the dose of 10 mg/kg; assay type: functional; outline: as §2
Rattus norvegicus [5] = assay: Compound was evaluated for the antiinflammatory activity by taking the percentage inhibition of edema in the carrageenan foot-pad edema test at the dose of 30 mg/kg; assay type: functional; outline: as §2
Rattus norvegicus [6] = assay: Evaluated for the percent rats with ulcers at the dose of 200 mg/kg (number of animals used per group in the experiment are 10 ); assay type: functional
Outline: (§3)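 Male outbred Wistar rats (100-250 g) fasted 24 h, given compound orally in 0.5% HPMC (2 mL/kg), then denied food and water 6 more h. Killed with CO2; stomachs opened along greater curvature and scored for ulcers. Percent of rats with ulcers per dose; up to 200 mg/kg po, 10 rats per dose.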

Rattus norvegicus [7] = assay: Compound was evaluated for th antiinflammatory activity administering through oral route by taking the inhibitory dose of induced edema in the mycobacterium foot-pad edema test; assay type: functional
[8] = target: T1, Polyunsaturated fatty acid 5-lipoxygenase; assay: Evaluated in vitro for its inhibitory activity against 5-lipoxygenase
Rattus norvegicus [9] = assay: Compound was evaluated for the percent rats with ulcers at the dose of 30 mg/kg (number of animals used per group in the experiment are 10 ); assay type: functional; outline: as §3
Rattus norvegicus [10] = assay: Evaluated for the antiinflammatory activity by measuring the percentage inhibition of edema in the carrageenan foot-pad edema test at the dose of 30 mg/kg; assay type: functional; outline: as §2
Rattus norvegicus [11] = assay: Evaluated for the antiinflammatory activity by measuring the percentage inhibition of edema in the carrageenan foot-pad edema test at the dose of 10 mg/kg; assay type: functional; outline: as §2
Rattus norvegicus [12] = organism: Rattus norvegicus; assay: Ratio of IC50 against 5-LO to that of CO enzyme.; outline: as §1
Rattus norvegicus [13] = assay: Evaluated for the antiinflammatory activity by measuring the dose (po) which inhibited Mycobacterium induced foot-pad edema in rats; assay type: functional
Rattus norvegicus [14] = assay: Compound was evaluated for the percent rats with ulcers at the dose of 36 mg/kg (number of animals used per group in the experiment are 10 ); assay type: functional; outline: as §3

| SMILES | Ratio (Rattus norvegicus [1]) | IC50 [2] | IC50 (Cyclooxygenase) | inhibition (Rattus norvegicus [3]) | inhibition in vivo at 10 mg/kg (Rattus norvegicus [4]) | inhibition in vivo at 30 mg/kg (Rattus norvegicus [5]) | Activity (Rattus norvegicus [6]) | ID40 (Rattus norvegicus [7]) | IC50 [8] | Activity (Rattus norvegicus [9]) | inhibition in vivo at 30 mg/kg (Rattus norvegicus [10]) | inhibition in vivo at 10 mg/kg (Rattus norvegicus [11]) | Ratio (Rattus norvegicus [12]) | ID40 (Rattus norvegicus [13]) | Activity (Rattus norvegicus [14]) |
| --- | --- | --- | --- | --- | --- | --- | --- | --- | --- | --- | --- | --- | --- | --- | --- |
| CC(C)(C)c1cc(-c2nc(CCl)no2)cc(C(C)(C)C)c1O | 7.8 | 780 nM | 100 nM | inactive | – | – | – | – | – | – | – | – | – | – | – |
| CC(C)(C)c1cc(-c2nnc(S)s2)cc(C(C)(C)C)c1O.C[N+](C)(C)CC[O-] | 3.5 | 2800 nM | 800 nM | – | 49.9% | 47.9% | 0% | 7.7 mg/kg | – | – | – | – | – | – | – |
| CC(C)(C)c1cc(C2CCOC2=O)cc(C(C)(C)C)c1O (configuration not stated) | – | – | 150 nM | – | – | – | – | – | 2500 nM | 30% | 28.4% | 16.6% | 17 | 3.7 mg/kg | – |
| Cc1ccc(Cl)c(Nc2ccccc2C(=O)[O-])c1Cl.O.[Na+] [MECLOFENAMATE SODIUM] | – | – | – | – | – | – | – | – | – | – | 40.8% | 34.4% | – | 0.4 mg/kg | 50% |
